Source: PubChem BioAssay
Compounds with a hit are over-represented: about 4.1% of the library has one in this group of screens.
STAT1 act: STAT1 signaling activation; activation (% of control), % at 5.5 µM; actives 2.6% (n = 200,000); NIH 3T3 STAT1-luciferase reporter, IFN-gamma, luminescence; 100% = IFN-gamma alone, no compound;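 active = activation above the screen-wide mean activation plus 3 SD, cut at about 130% in these data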;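 also: raw ratio to IFN-gamma control signal so 100% means no change and 0% no light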
NF-kB neuron act: raises NF-kB expression in human neuronal cells. AID 1239. NF-kB reporter expression; stronger effect = higher value. fold change at 12.5 µM. actives 1.6% (n = 190,000); in the data active = fold change above about 3.3
FLuc act counter: affects firefly luciferase, flagging false hits in luciferase stimulation screens. ATPlite luciferase biochemical, luminescence, 10 min; 0 = ATP-free wells, 1 = DMSO control. activation factor at 10 µM. 200,000 tested, under 10 active;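 active = luciferase activation factor, scaled between plate controls, of at least 2 with compound at 10 µM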
Target sequence (P08659 whole entry, looked up): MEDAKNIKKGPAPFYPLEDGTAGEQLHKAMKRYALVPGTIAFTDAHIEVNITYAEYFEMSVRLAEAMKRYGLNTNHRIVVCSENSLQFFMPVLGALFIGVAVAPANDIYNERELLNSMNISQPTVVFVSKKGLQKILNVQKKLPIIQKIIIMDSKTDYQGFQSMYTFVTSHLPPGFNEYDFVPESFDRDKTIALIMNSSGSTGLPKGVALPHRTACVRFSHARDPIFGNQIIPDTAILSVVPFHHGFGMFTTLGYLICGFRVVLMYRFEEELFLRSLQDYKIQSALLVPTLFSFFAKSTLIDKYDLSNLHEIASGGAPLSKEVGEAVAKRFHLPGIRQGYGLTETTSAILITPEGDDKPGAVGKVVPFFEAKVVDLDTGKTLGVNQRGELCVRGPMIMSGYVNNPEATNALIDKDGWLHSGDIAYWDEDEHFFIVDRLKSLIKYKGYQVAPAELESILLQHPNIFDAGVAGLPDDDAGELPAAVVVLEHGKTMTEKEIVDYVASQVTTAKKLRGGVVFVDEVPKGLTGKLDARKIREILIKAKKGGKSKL
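Assay system – cell-free luciferase reagent · Medium – PBS-based ATP solution · Dosing – test compounds dosed from 2 mM stocks in 100% DMSO · Timing – 10 min, room temperature · Technique – light output (luminescence) · Measure – luminescence gain marking luciferase activators · Controls – No-ATP low control, compound-free enzyme-plus-ATP high control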
APP 5'UTR act: activates APP 5'UTR luciferase reporter; SH-SY5Y APP 5'UTR luciferase reporter, luminescence; zero percent = DMSO vehicle wells; activation, % at 2 µM; actives 1% (n = 190,000);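 active = activation above a set limit, based on mean plus 3 SD of controls, cut at about 140% in these data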
FLuc inh counter: Photinus pyralis luciferase inhibition counter-screen. ATPLite firefly luciferase biochemical luminescence, 10 min. P08659. inhibition, % at 10 µM. actives 1.5% (n = 200,000). AID 1006;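 active = inhibition above about 50% when tested at 10 µM, limit read from the data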
* hit, by the source's call; x = no result given.

SMILES	STAT1 act	NF-kB neuron act	FLuc act counter	APP 5'UTR act	FLuc inh counter
CCc1nn2cc(-c3ccccc3)nc2s1	70	5*	0.1	153*	89*
CC(C)N1C(=S)N(Cc2ccco2)C(=O)C1CC(=O)Nc1ccccc1 (stereo not drawn)	99	0.77	1	6	0
CCNC(=O)N1CCOCC1	110	1.2	1	10	-4
O=C(COc1ccc(Cl)cc1Cl)Nc1ccc(Cl)cn1	142*	4.5*	0.1	181*	86*
CCOC(=O)C1=C(c2cccc(Oc3ccccc3)c2)NC(=S)NC1C (stereo not drawn)	97	1.1	1	15	2
COCCNC(=S)Nc1ccc2[nH]c(=O)[nH]c2c1	97	1.2	1.1	4	-6
CC(=O)Nc1cccc(C(=O)N/N=C/c2ccccc2F)c1	143*	2.7	0.7	47	35
COc1ccc2oc(=O)c(-c3nnc(N)s3)cc2c1	120	1.9	0.9	42	11
Cc1cc(C)c2nc(NC(=O)c3cc(C)on3)sc2c1	103	1.6	1	19	1
Cc1ccn2cc(CSc3ccccc3)nc2c1	131*	6.3*	0.6	172*	42
CCOC(=O)c1ccc(-c2ccc(CO)o2)cc1	129*	2.8	0.6	70	38
C(=N\Nc1nc2ccccc2s1)/c1ccco1	144*	5.5*	0.4	203*	62*
CN(Cc1nc(-c2cnccn2)no1)Cc1n[nH]c2c1CCCC2	105	1	1.1	-4	-6
c1ccc2[nH]c(SCC3CCCCO3)nc2c1 (stereo not drawn)	131*	3.7*	0.6	152*	41
O=C1/C(=C\Nc2ccc(Cl)cc2)CCN1c1ncccn1	127	1.8	0.8	8	24
CCC(C)N1C(=O)S/C(=C/c2ccc(N3CCOCC3)cc2C)C1=O (stereo not drawn)	132*	0.5	1	61	1
COC(=O)c1ccc(Oc2c(Cl)cccc2[N+](=O)[O-])cc1	104	1.1	1	-11	-5
Fc1ccc(-c2nc3n(n2)Cc2ccccc2-3)cc1	114	6.7*	0.3	173*	75*
CCOc1ccc(OCc2cccc(C(=O)N3CCCC3)c2)cc1	68	2.3	0.6	117	43
COc1cc(/C=N/NC(=O)c2ccoc2C)cc(OC)c1O	135*	1.1	0.9	-2	6
Cc1cc(NC(=O)CSc2nc3c(cc2C#N)CCCC3)no1	138*	2.4	1.1	207*	-6
CS(=O)(=O)c1ccc2nc(NC(=O)c3ccc(S(=O)(=O)NCC4CCCO4)cc3)sc2c1 (stereo not drawn)	96	0.9	1.1	1	-5
CC(C)CCNC(=O)c1ccc(-c2ccccc2)cc1	132*	2.9	0.8	55	18
CCOc1ccc(OCc2ccc(C(=O)OCc3ccccn3)o2)cc1	93	4.4*	1	108	2
O=C(NC12CC3CC(CC(C3)C1)C2)c1ccc(-c2ccccc2Cl)o1	171*	1.2	0.7	182*	28
SMILES	STAT1 act	NF-kB neuron act	FLuc act counter	APP 5'UTR act	FLuc inh counter
CC(C)(C)c1ccc(OCC(=O)Nc2ccc(-c3nc4cccnc4o3)cc2)cc1	103	1.4	1	12	-3
Cc1ccc(NC(=O)N2CCCc3ccccc32)cc1	105	1.4	0.9	15	7
Cc1cc(C(=O)COC(=O)c2cccn2C)c(C)n1Cc1ccco1	65	1	0.2	166*	80*
COc1ccc(C(=O)/C=C/Nc2cc(C)on2)cc1	139*	4.3*	0.8	-37	25
Cc1cc(C)nc(-n2ncc3c2CC(c2cccc(Cl)c2)CC3=O)n1 (stereo not drawn)	104	0.76	1	-2	-4
C/C(=N\NC(=O)c1c(C)nc2ccccn12)c1ccco1	134*	1.9	0.9	18	9
CC(C)c1ccc(/C=N/NC(=O)c2c(Cl)cnn2C)cc1	138*	5.2*	0.1	117	93*
COc1ccc(N=CC2=C(O)CC(C)(C)CC2=O)cc1	133*	1.1	0.9	9	8
COc1ccc(C(=O)N/N=C2\CCc3ccccc32)cc1OC	112	1.4	1	-4	2
CCN(CC)c1ccc(C(=O)OCC(=O)Nc2cccc(S(=O)(=O)NC3=NCCCCC3)c2)cc1	96	0.95	0.9	-9	7
Cn1ccnc1SCc1cn2ccccc2n1	144*	1.7	1	242*	2
Cc1sc(NC(=O)C2CCCCC2C(=O)O)c(C(N)=O)c1-c1ccc(C(C)(C)C)cc1 (stereo not drawn)	99	1.3	1.1	31	-8
Cc1cccn2cc(CNc3ccccc3)nc12	123	2.3	1	17	4
CCOc1ncccc1C(=O)OCc1cccc([N+](=O)[O-])c1	109	1	1	13	-2
Cc1ccc(COc2ccsc2C(=O)NN)cc1	96	1.3	1	30	-1
Cc1cc(C(=O)CN2CCCC(C)C2)c(C)n1-c1ccc(F)cc1 (stereo not drawn)	143*	0.91	1	18	-2
CC1CCCCC12NC(=O)N(CC(=O)NC(=O)Nc1ccc3c(c1)OCCO3)C2=O (stereo not drawn)	132*	1.1	0.7	78	33
COc1ccc(N/C=C/C(=O)c2ccc(Oc3ncccn3)cc2)cc1	106	1.2	0.6	-10	38
CCOC(=O)C(C)/C(C)=N/NC(N)=S (stereo not drawn)	104	0.99	1	12	0
Clc1ccc(-n2nnc(-c3cccnc3Cl)n2)cc1Cl	135*	2.5	0.8	164*	16
CN1CCN(c2ccc(NC(=O)c3sc4ccccc4c3Cl)cc2)CC1	115	2.7	0.6	182*	37
O=C1C=C(Nc2ccc(Cl)cc2)C(=O)N1c1ccc(Cl)cc1	102	1.1	1	1	-4
CSc1ccc(/C=N/n2c(C)cc(C)cc2=O)cc1	130*	2.4	0.8	19	24
CCCN(CCC)CCCNC(=S)Nc1ccc2nc3n(c(=O)c2c1)CCCCC3	93	1.1	1.1	-8	-6
O=C(COC(=O)CC1CCCC1)Nc1cc2c(cc1Cl)C(=O)c1ccccc1C2=O	129*	2.5	1	75	1
SMILES	STAT1 act	NF-kB neuron act	FLuc act counter	APP 5'UTR act	FLuc inh counter
Nc1nnc(-c2ccc(F)cc2)s1	103	1.2	1	7	1
Cn1c(NC(=O)c2cccnc2)nc2ccccc21	148*	2.2	0.8	74	21
COc1ccc2nc(Nc3nc4cc5c(cc4s3)OCO5)sc2c1	108	1.1	1	-10	2
COC(=O)CCC/C=C1\SC[C@@H](NC(=O)c2ccccc2)C1NC(C)=O (stereo partly drawn)	106	0.96	1.1	-5	-10
CN1C(=O)CSc2ccc(NC(=O)Nc3ccccn3)cc21	142*	1.4	0.8	29	20
Cc1ccn2c(Nc3ccccc3C)c(-c3cccnc3)nc2c1	100	1.3	1	28	-4
CC(=O)Nc1nc2ccc(NC(=O)c3ccco3)cc2s1	126	2	0.9	-4	10
CC(C)(C)c1ccc(OCc2ccc(C(=O)N/N=C/c3ccc([N+](=O)[O-])cc3)o2)cc1	131*	1.3	1	21	-1
c1ccc2sc(N3CCOCC3)nc2c1	117	1.3	0.9	29	9
